# LANA-H2B inh: blockers of LANA interaction with H2A/H2B – biochemical, FP readout, HTS, primary screen; inhibition, % (concentration not given with the values); hit rate 0.6% among 320,000; cell-free LANA-H2A/H2B peptide, fluorescence polarization; Protein LANA1 (Human herpesvirus 8 type P (isolate GK18)), Q9QR71; in the data active = inhibition mostly above about 10%, no sharp cut-off; inactive = mostly below about 6.7%
# TAAR1 agonist: human TAAR1 agonists, primary screen, Fluo-8 calcium fluorescence, CHO RD-HGA16 cells; activation, % at 3 µM; vehicle wells 0%, saturating PEA agonist 100%; Trace amine-associated receptor 1 (Homo sapiens), Q96RJ0; hit rate 0.99% among 360,000; AID 624467, 2012;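 active = activation above the mean activation of all test compounds in the run plus 3 SD, cut at about 38% in these data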
#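 Repeats: no replicates (n 1) | Material: CHO-derived RD-HGA16 cells with stable Gα16 and human TAAR1 | Technique: Kinetic Fluo-8 calcium fluorescence | Schedule: 17-24 h seeding, 75 min 37 °C dye, 30 min RT | Evaluation: % activation from peak over basal fluorescence ratio, DMSO-to-PEA scaled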
# GPR7 antagonist: GPR7 receptor antagonists, primary screen, cell-based, fluorescence, single concentration; GPR7-expressing cells, fluorescence antagonist assay; inhibition, % at 4.4 µM; hit rate 1.1% among 290,000; AID 1861, 2009; in the data active = inhibition above about 16%, passing the limit was not always enough;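 also: cells stimulated with the agonist NPW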
# TAAR1 antag: human TAAR1 antagonists, primary screen, Fluo-8 calcium fluorescence, CHO RD-HGA16 cells; Trace amine-associated receptor 1 (Homo sapiens), Q96RJ0; antagonist; inhibition, % at 3 µM; hit rate 1.5% among 360,000; AID 624466, 2012;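 active = inhibition above a per-plate cutoff, the mean inhibition of test compounds on that plate plus 3 SD, cut at about 49% in these data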
#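 Test system: RD-HGA16 CHO cells with stable hTAAR1 and Gα16 / Probe or stimulus: EC80 β-phenethylamine stimulus / Times: seeding 17-24 h prior, 75-min 37 °C, 30-min RT dye loading / Detection: Fluo-8 calcium-sensitive fluorescence / Read-out basis: % inhibition scaled between DMSO and EC80 PEA controls / Repeats: singlicate, one well per test compound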
# TRPML3 agonist: human TRPML3 channel agonists, primary screen, cell-based, HEK293 TRPML3-YFP, Fluo-8 calcium fluorescence, 3 µM; Mucolipin-3 (Homo sapiens), Q8TDD5; 100% = the carbachol control signal; activation, % at 3 µM; hit rate 0.29% among 220,000;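 active = activation above its plate's cutoff, the mean activation of the plate's test wells plus 3 SD, cut at about 12% in these data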
# Target sequence (Q8TDD5 whole entry, looked up): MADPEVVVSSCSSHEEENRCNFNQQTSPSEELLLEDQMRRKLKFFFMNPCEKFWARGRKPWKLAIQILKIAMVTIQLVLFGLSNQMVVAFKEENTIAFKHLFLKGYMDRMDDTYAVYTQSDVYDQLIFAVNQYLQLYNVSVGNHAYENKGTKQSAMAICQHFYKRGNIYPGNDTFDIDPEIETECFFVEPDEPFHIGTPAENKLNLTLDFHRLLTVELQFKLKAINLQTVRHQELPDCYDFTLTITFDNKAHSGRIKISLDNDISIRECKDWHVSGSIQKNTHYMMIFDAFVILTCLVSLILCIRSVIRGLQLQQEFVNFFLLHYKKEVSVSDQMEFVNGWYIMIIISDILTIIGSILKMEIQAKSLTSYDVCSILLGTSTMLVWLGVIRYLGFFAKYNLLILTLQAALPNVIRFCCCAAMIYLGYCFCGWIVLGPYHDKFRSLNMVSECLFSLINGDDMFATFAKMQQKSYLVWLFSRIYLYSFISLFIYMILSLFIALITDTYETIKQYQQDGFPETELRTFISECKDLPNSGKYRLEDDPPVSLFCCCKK
#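 Test system: HEK293 cells stably carrying human TRPML3-YFP; Doses: single dose, 3 µM final nominal compound, 0.3% DMSO final; Schedule: dye loading 1 h 37 °C then 30 min ambient, 125 s read; Technique: Fluo-8 calcium fluorescence; Benchmarks: high control carbachol 87 µM, low control DMSO.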
# TRPN1 ag: zebrafish TRPN1 channel agonists, primary screen, cell-based, HEK293, calcium fluorescence. AID 1424, 2008. HEK293 zebrafish TRPN1-YFP, Fluo-8 calcium fluorescence; 100% = response to 87 µM carbachol. transient receptor potential cation channel N1 (TRPN1/NompC), Danio rerio. activation, % at 3 µM. hit rate 0.18% among 220,000;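 active = activation above its plate's cutoff, the mean activation of test wells on that plate plus 3 SD, cut at about 19% in these data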
#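 Material: zebrafish TRPN1-YFP in HEK293 cells. Doses: one dose of 3 µM, 0.3% DMSO. Incubation: dye 1 h 37 °C plus 30 min RT. Measured by: intracellular calcium fluorescence with Fluo-8.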
# A number is an active result; . = inactive; / = not tested or not shown; + = active, no number. Only some compounds are listed: those with a hit (about 3.4% of all), similar ones and a draw of the others.
SMILES,LANA-H2B inh,TAAR1 agonist,GPR7 antagonist,TAAR1 antag,TRPML3 agonist,TRPN1 ag
S=C(CN1CCCC1=S)NCCc1ccccc1,.,40.0,.,.,.,.
CNC(=O)N(O)C1N(/N=C/c2c(F)cccc2Cl)C(=S)SC1(C)C (stereo not given),.,.,.,.,/,/
COc1cccc(C(=O)OCCN2C(=O)c3ccccc3C2=O)c1OC,.,.,.,.,.,.
N=c1n(Cc2ccccc2)c2ccccc2n1Cc1ccccc1,.,.,.,.,.,.
COc1ccccc1Nc1nn2c(=O)c3ccc(C(=O)N4CCCC(C)C4)cc3nc2s1 (stereo not given),.,.,.,50,/,/
COc1cc(OC)cc(C(=O)NCCCNC(=O)c2ccccn2)c1,.,.,.,.,/,/
COc1cc(/C=C/C(=O)OCC(=O)N2c3ccccc3NC(=O)C2(C)C)cc(OC)c1OC,.,.,/,64,/,/
CC(Oc1cccc(Cl)c1)c1ccnc2nc(/N=C/N(C)C)nn12 (stereo not given),112,.,.,.,.,.
O=C(O)CC(C(=O)Nc1ccc(Cl)cc1)N1CCCCCC1 (stereo not given),.,.,.,.,/,/
O=C1c2ccccc2/C(=C\c2ccc3[nH]ccc3c2)N1c1ccccc1,.,.,/,.,/,/
CCOC(=O)c1c(NC(=O)CSc2nnc(-c3cccc(C)c3)n2CC)sc(C(C)=O)c1C,.,.,.,.,.,.
O=C(Nc1ccc([N+](=O)[O-])cc1)C1CC1(c1ccccc1)c1ccccc1 (stereo not given),.,.,.,53.6,.,.
COc1ccc(Nc2nc3ccccc3c(=O)[nH]2)cc1,21,.,.,.,.,.
O=[N+]([O-])c1ccc(S(=O)(=O)NCC2CC3CCC2C3)cc1 (stereo not given),.,.,.,.,/,/
COc1ccc(CN2CCc3ccc(NC(=O)CCc4ccccc4OC)cc3C2)c(O)c1,.,.,.,59,/,/
CN1[C@@H]2CCC[C@H]1CC(NC(=O)c1nn(C)c3ccccc13)C2 (stereo not given in full),.,.,/,.,/,/
COc1cc2c(cc1NC(=O)C(C)Sc1ccc(NC(C)=O)cc1)oc1ccccc12 (stereo not given),.,.,.,49.8,.,.
CC(=Nc1ccc(Cl)cc1N)c1c(O)cc(C)oc1=O,/,.,/,.,/,/
Clc1ccc(Nc2nnc(-c3ccc4c(c3)OCO4)o2)cc1,/,.,/,.,/,/
CCOCC(=O)Nc1cc([N+](=O)[O-])ccc1OC,22,.,.,.,.,.
CC(C)c1cc(C(=O)OCC(=O)NC(=O)NCc2ccco2)c(O)c(C(C)C)c1,.,.,17,.,.,.
OC(c1ccccc1)(c1ccccc1)C1CCN(CCCOc2ccc(F)cc2)CC1,/,39,/,.,/,/
CSc1ccc(CN2CCC(CO)(Cc3ccc(Cl)cc3)CC2)cc1,.,.,29.9,.,.,.
CCOC(=O)Cc1nnc(NC(=O)COc2ccc(OC)cc2)s1,.,.,.,.,.,.
O=C(Nc1nc2ccccc2[nH]1)c1cccc(Cl)c1,.,.,.,.,/,/
SMILES,LANA-H2B inh,TAAR1 agonist,GPR7 antagonist,TAAR1 antag,TRPML3 agonist,TRPN1 ag
CSc1ncccc1C(=O)N1CCCC(CCC(=O)NCc2ccc(F)c(F)c2)C1 (stereo not given),14.3,.,.,.,.,.
CCN(CC(=O)Nc1c(F)cccc1F)C(=O)c1ccc(N2CCCC2=O)cc1,.,.,/,.,/,/
Cc1ccc(F)c(NC(=O)c2ccc(Cn3cc(Cl)cn3)cc2)c1,.,.,34,.,.,.
S=C(NCCc1ccccc1)N1CCc2ccccc2C1,.,.,.,.,.,.
COc1ccc(N(C)S(=O)(=O)c2cccc(C(=O)NC3CCCCCC3)c2)cc1,.,.,43,.,.,.
COc1cccc(/C=N/NC(=O)c2ccc(OCc3cccc(Br)c3)cc2)c1,.,.,.,52,.,.
Cc1cc(Nc2nnnn2-c2ccccc2)n(-c2ccccc2)n1,.,.,.,.,.,.
C=CCN(CC=C)CCOc1ccc2ccccc2c1,.,38.6,.,.,.,.
Fc1ccccc1CSc1nncn1NCc1cccs1,.,.,18.9,.,.,.
CN(C)c1ccc(C(=O)N2CCN(C(=O)C3CCCO3)CC2)cc1 (stereo not given),.,.,/,.,/,/
COC(=O)c1ccccc1-c1c2ccc(=N)cc-2oc2cc(N)ccc12,192,+,/,105,/,/
CC(=O)c1c(C)[nH]c(C(=O)COC(=O)CNS(=O)(=O)c2ccccc2)c1C,.,.,.,.,.,.
O=C(CCNC(=O)c1ccccc1Cl)NCC1COc2ccccc2O1 (stereo not given),/,.,/,.,/,/
CCCN1C(=O)/C(=C/c2c(N3CCNC(=O)C3CC(=O)OC)nc3c(C)cccn3c2=O)SC1=S (stereo not given),/,/,.,/,.,31
O=C(NN1C(=O)C2C3c4ccccc4C(c4ccccc43)[C@@H]2C1=O)c1ccccc1 (stereo not given in full),.,.,.,.,.,.
CC(C)CNc1nc(N)c([N+](=O)[O-])c(NC2CCCCC2)n1,.,.,.,.,/,/
Cc1ccc2nc(CSc3nnc(-c4ccco4)n3-c3ccccc3)cc(=O)n2c1,.,.,.,.,.,.
NC(=O)CCC(NC(=O)OCc1ccccc1)C(=O)OCC(=O)c1ccccc1 (stereo not given),/,.,/,.,/,/
Oc1ccc(Cl)cc1CNCc1ccc(F)c(F)c1,.,43,/,.,/,/
Nc1nnc(SCC(=O)OCC(=O)Nc2ccc(Br)cc2)s1,.,44.1,.,.,.,.
COc1cc(CN2CCC(C(=O)NC(c3ccccc3)c3ccsc3)CC2)cc(OC)c1 (stereo not given),/,44,/,.,/,/
CCCOC(=O)c1cccc(Nc2nc(-c3cccnc3)nc3ccccc23)c1,.,.,.,62.5,.,.
COc1cccc(NC(=O)C2CCN(C(=O)[C@@H]3Cc4ccccc4CN3)CC2)c1,.,.,.,.,/,/
CC(C)c1[nH]nc2c1C(c1ccc3c(c1)OCO3)NC2=O (stereo not given),/,.,/,.,/,/
O=c1[nH]c2c(s1)C=Nc1ccccc1N2,38,.,.,.,.,.

# High-throughput results deposited in PubChem by several laboratories.
